From ChEMBL document CHEMBL3351355, “Structure-affinity/activity relationships of 1,4-dioxa-spiro[4.5]decane based ligands at α1 and 5-HT1A receptors” (Eur J Med Chem, 2014)

Legend:
[1] = target: T1, Alpha-1A adrenergic receptor (Rattus norvegicus) (UniProt P43140); test: Antagonist activity at alpha1A adrenoceptor in Wistar rat vas deferans assessed as noradrenaline-induced contractions after 30 mins
T1 sequence (whole entry): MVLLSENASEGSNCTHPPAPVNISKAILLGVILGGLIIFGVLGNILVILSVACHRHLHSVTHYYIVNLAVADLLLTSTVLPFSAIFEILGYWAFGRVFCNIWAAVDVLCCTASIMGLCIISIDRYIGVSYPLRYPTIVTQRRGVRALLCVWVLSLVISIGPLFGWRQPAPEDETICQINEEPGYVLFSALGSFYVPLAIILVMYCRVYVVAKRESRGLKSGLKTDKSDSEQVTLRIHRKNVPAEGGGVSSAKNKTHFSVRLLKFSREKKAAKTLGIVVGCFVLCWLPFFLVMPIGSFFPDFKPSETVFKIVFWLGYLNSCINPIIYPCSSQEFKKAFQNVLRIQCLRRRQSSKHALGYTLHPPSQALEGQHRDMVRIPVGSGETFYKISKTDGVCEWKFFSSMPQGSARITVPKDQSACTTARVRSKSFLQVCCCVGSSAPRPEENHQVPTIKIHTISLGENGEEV

Rattus norvegicus [2] = organism: Rattus norvegicus; test: Selectivity ratio of Kb for alpha1B adrenoceptor in Wistar rat spleen to Kb for alpha1A adrenoceptor in Wistar rat vas deferans; assay type: tissue-based
[3] = target: T2, Alpha-1D adrenergic receptor (Homo sapiens, UniProt P25100); test: Displacement of [3H]prazosin from human recombinant alpha1D adrenoceptor expressed in CHO cells after 30 mins by liquid scintillation counting; assay type: cell-based
T2 sequence (P25100 whole entry): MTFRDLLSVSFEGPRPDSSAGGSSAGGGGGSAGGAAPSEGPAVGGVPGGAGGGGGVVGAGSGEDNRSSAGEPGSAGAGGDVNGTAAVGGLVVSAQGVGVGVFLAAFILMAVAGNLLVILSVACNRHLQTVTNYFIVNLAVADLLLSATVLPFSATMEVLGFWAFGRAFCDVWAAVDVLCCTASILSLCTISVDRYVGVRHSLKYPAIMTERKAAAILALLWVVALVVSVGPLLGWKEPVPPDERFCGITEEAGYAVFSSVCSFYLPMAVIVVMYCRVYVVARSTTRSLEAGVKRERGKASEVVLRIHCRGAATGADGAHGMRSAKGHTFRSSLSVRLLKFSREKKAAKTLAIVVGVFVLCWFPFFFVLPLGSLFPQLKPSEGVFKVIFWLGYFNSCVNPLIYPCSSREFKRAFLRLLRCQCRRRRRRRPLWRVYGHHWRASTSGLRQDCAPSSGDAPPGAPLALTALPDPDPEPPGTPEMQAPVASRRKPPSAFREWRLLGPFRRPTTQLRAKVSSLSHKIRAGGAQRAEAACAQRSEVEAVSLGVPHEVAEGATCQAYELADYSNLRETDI
Procedure, shortened: (§1)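 CHO cells were stably transfected by electroporation with each human α1 subtype. Membranes (70 µg protein) were incubated in 50 mM Tris pH 7.4 with 0.1–0.4 nM [3H]prazosin and competitor (1 pM–1 µM) for 30 min at 25 °C. Nonspecific binding with 10 µM tamsulosin. Filtration and scintillation counting. pKi from 2–3 experiments in duplicate.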

Rattus norvegicus [4] = organism: Rattus norvegicus; test: Selectivity ratio of Kb for alpha1D adrenoceptor in Wistar rat thoracic aorta to Kb for alpha1A adrenoceptor in Wistar rat vas deferans; assay type: tissue-based
[5] = target: T3, Alpha-1D adrenergic receptor (Rattus norvegicus) (UniProt P23944); test: Antagonist activity at alpha1D adrenoceptor in Wistar rat thoracic aorta assessed as noradrenaline-induced contractions after 30 mins
T3 sequence (whole entry): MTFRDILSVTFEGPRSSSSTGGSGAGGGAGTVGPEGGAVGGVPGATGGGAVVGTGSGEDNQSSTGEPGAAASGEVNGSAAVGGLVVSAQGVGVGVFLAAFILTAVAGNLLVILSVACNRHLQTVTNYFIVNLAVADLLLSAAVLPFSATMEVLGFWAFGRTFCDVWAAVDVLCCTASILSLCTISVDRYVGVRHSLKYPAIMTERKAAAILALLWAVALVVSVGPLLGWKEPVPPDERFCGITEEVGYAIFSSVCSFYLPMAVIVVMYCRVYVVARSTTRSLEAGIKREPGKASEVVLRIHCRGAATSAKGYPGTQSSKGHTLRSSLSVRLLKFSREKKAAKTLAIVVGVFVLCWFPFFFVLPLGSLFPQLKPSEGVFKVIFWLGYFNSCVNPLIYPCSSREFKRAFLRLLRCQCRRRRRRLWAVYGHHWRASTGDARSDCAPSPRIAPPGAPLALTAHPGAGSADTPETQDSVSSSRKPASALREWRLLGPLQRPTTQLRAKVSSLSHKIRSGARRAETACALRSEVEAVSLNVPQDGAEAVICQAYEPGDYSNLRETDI

[6] = target: T4, Alpha-1B adrenergic receptor (Homo sapiens, UniProt P35368); test: Displacement of [3H]prazosin from human recombinant alpha1B adrenoceptor expressed in CHO cells after 30 mins by liquid scintillation counting; assay type: cell-based; procedure, shortened: as §1
T4 sequence (P35368 whole entry): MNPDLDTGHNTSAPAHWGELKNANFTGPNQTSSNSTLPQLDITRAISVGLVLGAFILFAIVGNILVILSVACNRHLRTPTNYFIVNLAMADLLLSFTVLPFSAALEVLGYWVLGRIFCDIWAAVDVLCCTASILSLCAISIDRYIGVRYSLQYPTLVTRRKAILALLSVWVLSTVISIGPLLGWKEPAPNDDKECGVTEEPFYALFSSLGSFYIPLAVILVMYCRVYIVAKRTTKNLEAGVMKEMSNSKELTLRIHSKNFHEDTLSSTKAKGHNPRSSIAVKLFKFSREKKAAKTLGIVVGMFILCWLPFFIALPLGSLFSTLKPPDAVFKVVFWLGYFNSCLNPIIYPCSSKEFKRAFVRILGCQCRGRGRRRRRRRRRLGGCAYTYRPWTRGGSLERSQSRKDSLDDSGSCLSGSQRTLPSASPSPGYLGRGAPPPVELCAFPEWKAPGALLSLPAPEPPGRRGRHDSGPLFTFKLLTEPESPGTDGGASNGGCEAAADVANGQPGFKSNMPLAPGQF

[7] = target: T5, Alpha-1A adrenergic receptor (Homo sapiens, UniProt P35348); test: Displacement of [3H]prazosin from human recombinant alpha1A adrenoceptor expressed in CHO cells after 30 mins by liquid scintillation counting
T5 sequence (P35348 whole entry): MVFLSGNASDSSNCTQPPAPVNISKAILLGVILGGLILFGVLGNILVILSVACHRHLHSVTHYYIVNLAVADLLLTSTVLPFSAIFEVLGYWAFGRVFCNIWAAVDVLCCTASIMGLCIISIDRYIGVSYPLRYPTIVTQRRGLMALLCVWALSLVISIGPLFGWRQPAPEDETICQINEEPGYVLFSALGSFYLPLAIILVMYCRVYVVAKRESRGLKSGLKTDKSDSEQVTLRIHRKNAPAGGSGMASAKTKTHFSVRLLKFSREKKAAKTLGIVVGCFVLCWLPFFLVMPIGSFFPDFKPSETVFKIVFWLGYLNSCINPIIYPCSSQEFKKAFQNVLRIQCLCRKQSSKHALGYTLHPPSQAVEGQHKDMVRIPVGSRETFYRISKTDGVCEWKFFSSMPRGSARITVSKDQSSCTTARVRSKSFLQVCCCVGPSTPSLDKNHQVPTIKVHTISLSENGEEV

| Structure (SMILES) | pKb [1] | Ratio (Rattus norvegicus [2]) | Ki [3] [nM] | Ratio (Rattus norvegicus [4]) | pKb [5] | Ki [6] [nM] | Ki [7] [nM] |
| --- | --- | --- | --- | --- | --- | --- | --- |
| COc1ccccc1N1CCN(CC2COC3(CCN(S(=O)(=O)c4ccc(OC(F)(F)F)cc4)CC3)O2)CC1 (stereo not drawn) | 6.98 | 5.75 | 26.3 | 2.45 | 7.37 | 148 | 8.91 |
| COc1ccccc1N1CCN(CC2COC3(CCN(C(=O)Nc4ccccc4)CC3)O2)CC1 (stereo not drawn) | 7.22 | 9.12 | 13.2 | 1.09 | 7.26 | 81.3 | 12 |
| COc1ccccc1N1CCN(CC2COC3(CCN(Cc4ccccc4)CC3)O2)CC1 (stereo not drawn) | 7.72 | 0.29 | 4.68 | 7.58 | 8.6 | 16.6 | 6.76 |
| COc1ccccc1N1CCN(CC2COC3(CCN(C(=O)C(F)(F)F)CC3)O2)CC1 (stereo not drawn) | 6.97 | 10.7 | 417 | 3.39 | 7.5 | 1000 | > 1000 |
